Results on one substance are retold here after paper PMC11867109 (Chemical Science, 2025).

Series [1] is described as follows: Helicity and helical rigidity by circular dichroism. Format: physicochemical. The conditions noted are these: ratio between molar ellipticity in 15% TFE and in 100% TFE. Background: CD spectra are sensitive to the conformation of chiral molecules.
The subject of the next series is human red blood cells. Description: Hemolysis assay. It is filed as cell-based. The conditions noted are these: hRBC, at 64 μg mL^−1 peptide; mean ± SD. An outline of the steps: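 Human red blood cells exposed to two-fold serial dilutions of test peptide, with 4096 µg mL⁻¹ as the assay's upper concentration limit. HC10 is interpolated continuously from the dilution series. Values are means of three independent experiments, each with at least two technical duplicates, with standard deviation.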

No end group written: not given here.

For the substance GLFDIIKKIAESF-NH2 [Aurein 1.2], the “Helical rigidity % ± SD” value in series [1] is listed as 102 ± 2%. In the series on human red blood cells, this substance showed a hemolysis of 37.2 ± 1.8%.
